Source: PubChem BioAssay
Calls of active or inactive are those of the source.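 Rule for the calls: active = GFP response above 150% of the DMSO control; inconclusive = fewer than 70 events counted in any yeast strain; inactive = the rest.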

Test: yeast TOR pathway reporter LAP4-GFP change – cell-based, cherry picks, flow cytometry, mother/daughter gates, confirmation (AID 2271);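 note: ratio of sample to DMSO plate mean so 100% equals DMSO level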
Details: S. cerevisiae LAP4-GFP strain, 3 h, at 10 µM, stronger effect = higher value, 100 means same as DMSO control
Procedure, shortened: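 Material: Alexa Fluor 633-labelled Saccharomyces cerevisiae GFP-fusion strain, single-plex | Amount: Yeast cells seeded at OD600 of 0.2 | Buffer or medium: SC growth medium | Schedule: 3 h exposure, 30 °C | Measured by: HT flow cytometry, GFP fluorescence channel | Evaluation: % GFP response vs DMSO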

SMILES	GFP response relative to DMSO
Cc1ccc(C(=O)NNC(=S)NC(=O)COc2ccccc2)cc1	223% (active)
O=C(OCc1cc(Cl)ccc1OC(F)F)c1ccc([N+](=O)[O-])o1	114% (inactive)
O=C(OCCOc1ccccc1)c1n[nH]c2ccccc12	103% (inactive)
O=C1C=CC(=O)N1c1ccc(Sc2ccc([N+](=O)[O-])cc2)cc1	143% (inactive)
CCn1c(=O)c(C(=O)Nc2ccsc2C(=O)OC)c(O)c2ccccc21	93.1% (inactive)
COCC(=O)Nc1cc([N+](=O)[O-])ccc1C	101% (inactive)
O=C1/C(=C\c2ccc(O)c(O)c2)SC(=S)N1Cc1ccccc1	116% (inactive)
COc1ccc(C(=O)/C=C2/C(=O)Nc3ccccc32)cc1	133% (inactive)
O=C(Nc1cc(Sc2ccccn2)cc([N+](=O)[O-])c1)c1ccc(Cl)cc1	99.2% (inactive)
c1ccc(-c2cccc(-c3ccccn3)n2)nc1	258% (active)
CN1CCSc2ccc(C(=O)Nc3cccc(F)c3)cc21	120% (inactive)
Cc1nn(C)cc1C(C)NC(=O)c1cc(COc2ccc(F)c(F)c2)on1 (stereo not given)	93.8% (inactive)
Oc1ccccc1/C=N/c1c(-c2ccco2)nc2ccccn12	93.8% (inactive)
CC(C(=O)NCCc1ccc(F)cc1)N1CCN(Cc2ccccc2)CC1 (stereo not given)	98.7% (inactive)
COc1ccc(C(=O)/C=C2/C(=O)Nc3ccccc32)cc1OC	97.7% (inactive)
COC(=O)CNc1c(-c2ccccn2)nc2ccc(Br)cn12	96.7% (inactive)
C=CCOc1ccc(/C=C2\N=C(C)OC2=O)cc1OC	137% (inactive)
COc1ccccc1C1CC(c2c(-c3ccccc3)c3cc(Cl)ccc3[nH]c2=O)=NN1S(C)(=O)=O (stereo not given)	106% (inactive)
COC(=O)Cn1nc(-c2ccccc2)c2ccccc21	106% (inactive)
COc1ccccc1C(=O)NNC(=O)C(=O)Nc1cccc(Cl)c1C	112% (inactive)

SMILES	GFP response relative to DMSO
O=C(NCC(=O)N1CCCC1)c1cccs1	99.2% (inactive)
COC(=O)Cc1csc(Nc2ccc(F)c(Cl)c2)n1	97.4% (inactive)
O=C1C2C3C=CC(CO)(O3)C2C(=O)N1c1ccccc1-c1ccccc1 (stereo not given)	135% (inactive)
COC(=O)c1ccc(/C=C/C(=O)c2ccc(OC)c(OC)c2)cc1	113% (inactive)
Cn1c(=O)c2ccccc2n(Cc2cccc(F)c2)c1=O	104% (inactive)
COc1cc(/C=C/C(=O)c2c(O)cc(C)oc2=O)cc(OC)c1O	106% (inactive)
O=[N+]([O-])c1cc(Cl)ccc1Sc1ccccn1	98.2% (inactive)
COc1ccc(NC(=O)CCc2nc(-c3ccccc3F)no2)cc1	106% (inactive)
COc1ccc(-c2nnc(NC(=O)c3ccc(S(=O)(=O)N4COCC4(C)C)cc3)o2)cc1	95.3% (inactive)
C/C(CCC12CC3CC(CC(C3)C1)C2)=N\NC(N)=S	133% (inactive)
C=CCn1cc(/C=C/c2cc[n+](C)cc2)c2ccccc21	108% (inactive)
Cc1ccc(S(=O)(=O)Cc2cc(F)c([N+](=O)[O-])cc2[N+](=O)[O-])cc1	251% (active)
CS(=O)(=O)N1N=C(c2ccco2)CC1c1ccccc1 (stereo not given)	102% (inactive)
NC(=O)CSCc1c(Cl)cccc1Cl	105% (inactive)
N#C/C(=C\c1c(N2CCCCCC2)nc2ccccn2c1=O)C(=O)NCc1ccco1	92.8% (inactive)
O=C(OCc1ccco1)c1ccc(S(=O)(=O)N2CCCCC2)cc1	98.2% (inactive)
O=C(OCC(=O)N1CCN(C(=O)c2ccco2)CC1)c1cc(-c2ccc(Cl)c(Cl)c2Cl)nc2ccccc12	97.9% (inactive)
COc1ccc(/C(C)=N/NC(=O)c2ccc(N(C)C)cc2)cc1	95% (inactive)
O=C(c1ccccc1Br)N1CCN(c2ccccc2)CC1	93.8% (inactive)
O=C(Nc1nc(-c2ccc(Cl)cc2)cs1)c1cccnc1	105% (inactive)

Same assay, conditions: S. cerevisiae LAP4-GFP strain, 3 h, measured here: daughter cell gate response, at 10 µM, stronger effect = higher value, 100 means same as DMSO control

SMILES	GFP response relative to DMSO
Cc1ccc(C(=O)NNC(=S)NC(=O)COc2ccccc2)cc1	186%
O=C(OCc1cc(Cl)ccc1OC(F)F)c1ccc([N+](=O)[O-])o1	110%
O=C(OCCOc1ccccc1)c1n[nH]c2ccccc12	97.9%
O=C1C=CC(=O)N1c1ccc(Sc2ccc([N+](=O)[O-])cc2)cc1	142%
CCn1c(=O)c(C(=O)Nc2ccsc2C(=O)OC)c(O)c2ccccc21	92.6%
COCC(=O)Nc1cc([N+](=O)[O-])ccc1C	99.3%
O=C1/C(=C\c2ccc(O)c(O)c2)SC(=S)N1Cc1ccccc1	117%
COc1ccc(C(=O)/C=C2/C(=O)Nc3ccccc32)cc1	122%
O=C(Nc1cc(Sc2ccccn2)cc([N+](=O)[O-])c1)c1ccc(Cl)cc1	101%
c1ccc(-c2cccc(-c3ccccn3)n2)nc1	210%
CN1CCSc2ccc(C(=O)Nc3cccc(F)c3)cc21	115%
Cc1nn(C)cc1C(C)NC(=O)c1cc(COc2ccc(F)c(F)c2)on1 (stereo not given)	94.1%
Oc1ccccc1/C=N/c1c(-c2ccco2)nc2ccccn12	97.2%
CC(C(=O)NCCc1ccc(F)cc1)N1CCN(Cc2ccccc2)CC1 (stereo not given)	100%
COc1ccc(C(=O)/C=C2/C(=O)Nc3ccccc32)cc1OC	96.5%
COC(=O)CNc1c(-c2ccccn2)nc2ccc(Br)cn12	96%
C=CCOc1ccc(/C=C2\N=C(C)OC2=O)cc1OC	136%
COc1ccccc1C1CC(c2c(-c3ccccc3)c3cc(Cl)ccc3[nH]c2=O)=NN1S(C)(=O)=O (stereo not given)	107%
COC(=O)Cn1nc(-c2ccccc2)c2ccccc21	101%
COc1ccccc1C(=O)NNC(=O)C(=O)Nc1cccc(Cl)c1C	118%

SMILES	GFP response relative to DMSO
O=C(NCC(=O)N1CCCC1)c1cccs1	97.6%
COC(=O)Cc1csc(Nc2ccc(F)c(Cl)c2)n1	98.7%
O=C1C2C3C=CC(CO)(O3)C2C(=O)N1c1ccccc1-c1ccccc1 (stereo not given)	128%
COC(=O)c1ccc(/C=C/C(=O)c2ccc(OC)c(OC)c2)cc1	110%
Cn1c(=O)c2ccccc2n(Cc2cccc(F)c2)c1=O	101%
COc1cc(/C=C/C(=O)c2c(O)cc(C)oc2=O)cc(OC)c1O	104%
O=[N+]([O-])c1cc(Cl)ccc1Sc1ccccn1	95.9%
COc1ccc(NC(=O)CCc2nc(-c3ccccc3F)no2)cc1	101%
COc1ccc(-c2nnc(NC(=O)c3ccc(S(=O)(=O)N4COCC4(C)C)cc3)o2)cc1	92.9%
C/C(CCC12CC3CC(CC(C3)C1)C2)=N\NC(N)=S	125%
C=CCn1cc(/C=C/c2cc[n+](C)cc2)c2ccccc21	107%
Cc1ccc(S(=O)(=O)Cc2cc(F)c([N+](=O)[O-])cc2[N+](=O)[O-])cc1	146%
CS(=O)(=O)N1N=C(c2ccco2)CC1c1ccccc1 (stereo not given)	102%
NC(=O)CSCc1c(Cl)cccc1Cl	103%
N#C/C(=C\c1c(N2CCCCCC2)nc2ccccn2c1=O)C(=O)NCc1ccco1	96%
O=C(OCc1ccco1)c1ccc(S(=O)(=O)N2CCCCC2)cc1	97.5%
O=C(OCC(=O)N1CCN(C(=O)c2ccco2)CC1)c1cc(-c2ccc(Cl)c(Cl)c2Cl)nc2ccccc12	99.2%
COc1ccc(/C(C)=N/NC(=O)c2ccc(N(C)C)cc2)cc1	94.1%
O=C(c1ccccc1Br)N1CCN(c2ccccc2)CC1	92.5%
O=C(Nc1nc(-c2ccc(Cl)cc2)cs1)c1cccnc1	101%
